Measurements: ChEMBL document CHEMBL1138569, “A facile synthesis of novel biologically active 4-hydroxy-N'-(benzylidene)-2H-benzo[e][1,2]thiazine-3-carbohydrazide 1,1-dioxides” (2009)
Activity calls are given as the source filed them. The calls are words filed in the database; no cut-off is given here.

Legend:
[1] = tested on: Radical scavenging activity; assay: Antioxidant activity assessed as DPPH radical scavenging activity after 30 mins; assay type: functional; design: concentration or dose not given beside the values
Outline: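 Test sample (0.5 mM stock in DMSO, 5 µL) mixed with 95 µL DPPH in ethanol and incubated at 37 °C for 30 min. Absorbance read at 515 nm. Percent radical scavenging calculated against a DMSO-containing control; 3-tert-butyl-4-hydroxyanisole used as reference.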

Staphylococcus aureus [2] = assay: Antibacterial activity against Staphylococcus aureus at 1 mg/ml by agar well diffusion method; assay type: functional; details: for zone of inhibition at 1000 µg/mL: read-out: IZ
Outline: (§1)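 Agar well diffusion; compounds loaded into 6 mm wells at 1 mg per ml DMSO, with a DMSO-only (0) control. Read-out: inhibition zone diameter (mm).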

Pseudomonas aeruginosa [3] = assay: Antibacterial activity against Pseudomonas aeruginosa at 1 mg/ml by agar well diffusion method; assay type: functional, organism-based; outline: as §1
Shigella flexneri [4] = assay: Antibacterial activity against Shigella flexneri at 1 mg/ml by agar well diffusion method; assay type: functional; details: for zone of inhibition at 1000 µg/mL: read-out: IZ; outline: as §1
Bacillus subtilis [5] = assay: Antibacterial activity against Bacillus subtilis at 1 mg/ml by agar well diffusion method; assay type: functional, organism-based; outline: as §1
Escherichia coli [6] = assay: Antibacterial activity against Escherichia coli at 1 mg/ml by agar well diffusion method; assay type: functional, organism-based; outline: as §1
[7] = tested on: Salmonella enterica subsp. enterica serovar Typhi str. CT18; assay: Antibacterial activity against Salmonella typhi at 1 mg/ml by agar well diffusion method; assay type: functional; details: for zone of inhibition at 1000 µg/mL: read-out: IZ
Outline: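 Agar well diffusion against Salmonella typhi. Samples were dissolved in DMSO at 1 mg per ml and applied to 6 mm diameter wells. A solvent-only well served as control. Activity was read as inhibition zone diameter in mm.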

[8] = tested on: Salmonella enterica subsp. enterica serovar Typhi str. CT18; assay: Antibacterial activity against Salmonella typhi at 10 ug/disk by agar well diffusion method; assay type: functional; details: read-out: IZ
Outline: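 Agar well diffusion against Salmonella typhi, using the reference antibiotic imipenem applied at 10 µg per disc alongside 6 mm sample wells. Activity was read as inhibition zone diameter in mm.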

Pseudomonas aeruginosa [9] = assay: Antibacterial activity against Pseudomonas aeruginosa at 10 ug/disk by agar well diffusion method; assay type: functional; details: read-out: IZ
Outline: (§2)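 Agar well diffusion with imipenem as the standard at 10 µg per disc, run alongside 6 mm wells and a DMSO-only control. Read-out: inhibition zone diameter (mm).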

Staphylococcus aureus [10] = assay: Antibacterial activity against Staphylococcus aureus at 10 ug/disk by agar well diffusion method; assay type: functional; details: read-out: IZ; outline: as §2
Shigella flexneri [11] = assay: Antibacterial activity against Shigella flexneri at 10 ug/disk by agar well diffusion method; assay type: functional; details: read-out: IZ; outline: as §2
Escherichia coli [12] = assay: Antibacterial activity against Escherichia coli at 10 ug/disk by agar well diffusion method; assay type: functional; details: read-out: IZ; outline: as §2
Bacillus subtilis [13] = assay: Antibacterial activity against Bacillus subtilis at 10 ug/disk by agar well diffusion method; assay type: functional; details: read-out: IZ; outline: as §2

Row | Structure (SMILES) | Activity [1] [%] | zone of inhibition at 1000 µg/mL (Staphylococcus aureus [2]) [mm] | inhibition zone (IZ) (Pseudomonas aeruginosa [3]) | inhibition zone (IZ) (Shigella flexneri [4]) | inhibition zone (IZ) (Bacillus subtilis [5]) | inhibition zone (IZ) (Escherichia coli [6]) | inhibition zone (IZ) [7] | inhibition zone (IZ) (Staphylococcus aureus [2]) | zone of inhibition at 1000 µg/mL [7] [mm] | zone of inhibition at 1000 µg/mL (Shigella flexneri [4]) [mm] | zone of inhibition at 10 µg/disc [8] [mm] | zone of inhibition at 10 µg/disc (Pseudomonas aeruginosa [9]) [mm] | zone of inhibition at 10 µg/disc (Staphylococcus aureus [10]) [mm] | zone of inhibition at 10 µg/disc (Shigella flexneri [11]) [mm] | zone of inhibition at 10 µg/disc (Escherichia coli [12]) [mm] | zone of inhibition at 10 µg/disc (Bacillus subtilis [13]) [mm]
1 | COc1cc(/C=N/NC(=O)C2=C(O)c3ccccc3S(=O)(=O)N2)ccc1O | 35 | 15 | inactive | inactive | inactive | inactive | inactive | – | – | – | – | – | – | – | – | –
2 | O=C(N/N=C/c1ccc(Cl)cc1)C1=C(O)c2ccccc2S(=O)(=O)N1 | 21.2 | – | inactive | inactive | inactive | inactive | inactive | inactive | – | – | – | – | – | – | – | –
3 | O=C(N/N=C/c1ccc(O)cc1O)C1=C(O)c2ccccc2S(=O)(=O)N1 | 65 | – | inactive | inactive | inactive | inactive | – | inactive | 28 | – | – | – | – | – | – | –
4 | O=C(N/N=C/c1ccccc1Cl)C1=C(O)c2ccccc2S(=O)(=O)N1 | 57.4 | – | inactive | inactive | inactive | inactive | inactive | inactive | – | – | – | – | – | – | – | –
5 | COc1ccc(/C=N/NC(=O)C2=C(O)c3ccccc3S(=O)(=O)N2)cc1 | 43.7 | 12 | inactive | inactive | inactive | inactive | inactive | – | – | – | – | – | – | – | – | –
6 | O=C(N/N=C/c1ccc([N+](=O)[O-])cc1)C1=C(O)c2ccccc2S(=O)(=O)N1 | 30.9 | – | inactive | inactive | inactive | inactive | – | inactive | 26 | – | – | – | – | – | – | –
7 | O=C(N/N=C/c1ccccc1[N+](=O)[O-])C1=C(O)c2ccccc2S(=O)(=O)N1 | 37.3 | 10 | inactive | inactive | inactive | inactive | – | – | 11 | – | – | – | – | – | – | –
8 | COc1ccc(/C=N/NC(=O)C2=C(O)c3ccccc3S(=O)(=O)N2)cc1OC | 38 | – | inactive | – | inactive | inactive | – | inactive | 11 | 20 | – | – | – | – | – | –
9 | C[C@@H](O)[C@H]1C(=O)N2C(C(=O)O)=C(SCCNC=N)C[C@H]12 [IMIPENEM ANHYDROUS] | – | – | – | – | – | – | – | – | – | – | 30 | 32 | 26 | 37 | 30 | 36
10 | COc1ccc(/C=N/NC(=O)C2=C(O)c3ccccc3S(=O)(=O)N2)c(OC)c1OC | 43.6 | 21 | inactive | – | inactive | inactive | inactive | – | – | 22 | – | – | – | – | – | –
11 | O=C(N/N=C/c1ccc(Cl)cc1Cl)C1=C(O)c2ccccc2S(=O)(=O)N1 | 43.8 | – | inactive | – | inactive | inactive | inactive | inactive | – | 10 | – | – | – | – | – | –
12 | COc1ccc(/C=N/NC(=O)C2=C(O)c3ccccc3S(=O)(=O)N2)cc1O | 42.9 | 10 | inactive | – | inactive | inactive | inactive | – | – | 10 | – | – | – | – | – | –
13 | O=C(N/N=C/c1ccccc1O)C1=C(O)c2ccccc2S(=O)(=O)N1 | 40.7 | – | inactive | inactive | inactive | inactive | inactive | inactive | – | – | – | – | – | – | – | –
14 | COc1ccc(/C=N/NC(=O)C2=C(O)c3ccccc3S(=O)(=O)N2)c(OC)c1 | 68.2 | – | inactive | inactive | inactive | inactive | inactive | inactive | – | – | – | – | – | – | – | –
15 | O=C(N/N=C/c1cccc(Cl)c1)C1=C(O)c2ccccc2S(=O)(=O)N1 | 23.8 | – | inactive | inactive | inactive | inactive | inactive | inactive | – | – | – | – | – | – | – | –
16 | COc1ccc(O)c(C(C)(C)C)c1.COc1ccc(O)cc1C(C)(C)C | 92.6 | – | inactive | inactive | inactive | inactive | inactive | inactive | – | – | – | – | – | – | – | –
17 | O=C(N/N=C/c1ccccc1)C1=C(O)c2ccccc2S(=O)(=O)N1 | 37.6 | – | inactive | inactive | inactive | inactive | inactive | inactive | – | – | – | – | – | – | – | –
